# Data published in ChEMBL document CHEMBL1122803, “Folate antagonists. 22. Antimalarial and antibacterial effects of 2,4-diamino-6-quinazolinesulfonamides” (1984).
# Key:
# Plasmodium berghei [1] = test: Antimalarial activity as change in MST for drug-sensitive Plasmodium berghei infected mice (Mus musculus) at 40 mg/kg subcutaneous dose over 72hr; type: functional
# [2] = test system: Mycobacterium tuberculosis; test: In vitro antibacterial activity against Mycobacterium tuberculosis H37Rv.; type: functional
# Summary of the method: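 Mycobacterium tuberculosis tested in vitro by gradient-plate test; minimum inhibitory concentration reported.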
# Enterococcus faecalis [3] = test: In vitro antibacterial activity against Streptococcus faecalis MGH-2.; type: functional
# Summary of the method: (§1)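 Antibacterial testing in vitro by gradient-plate test. Read-out was the minimum inhibitory concentration, with values exceeding 25 reported as >25.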
# Plasmodium berghei [4] = test: Antimalarial activity as change in MST against drug-sensitive Plasmodium berghei infected mice (Mus musculus) at 160 mg/kg subcutaneous dose after 72h; type: functional
# Plasmodium berghei [5] = test: In vivo antimalarial activity against drug-sensitive Plasmodium berghei in mice (Mus musculus) after 320 mg/kg subcutaneous dose for 72 hrs as survivors 60 days post infection
# Plasmodium berghei [6] = test: Antimalarial activity as change in MST against drug-sensitive Plasmodium berghei infected mice (Mus musculus) at 20 mg/kg subcutaneous dose after 72h; type: functional
# Staphylococcus aureus [7] = test: In vitro antibacterial activity against […] S 18713.; type: functional; summary of the method: as §1
# Shigella sonnei = test: In vitro antibacterial activity against Shigella sonnei C-10.; type: functional; summary of the method: as §1
# Escherichia coli [8] = test: Tested in vitro against Escherichia coli Vogel. by gradient-plate test; type: functional; summary of the method: as §1
# Staphylococcus aureus [9] = test: In vitro antibacterial activity against […] U.C-76.; type: functional; summary of the method: as §1
# Plasmodium berghei [10] = test: Antimalarial activity as change in MST for drug-sensitive Plasmodium berghei infected mice (Mus musculus) at 80mg/kg subcutaneous dose over 72h; type: functional
# Plasmodium berghei [11] = test: Antimalarial activity as survivor numbers at day 60 for drug-sensitive Plasmodium berghei infected mice (Mus musculus) at 640 mg/kg subcutaneous dose over 72 hr; type: functional
# Summary of the method: (§2)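 Mice infected with drug-sensitive P. berghei got one subcutaneous dose in sesame or peanut oil 72 h postinfection. Read-out is the number of mice alive at 60 days postinfection, termed "cured", without subinoculation to confirm parasitological cure. Groups of five per dose, or 10 where indicated.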
# Pseudomonas aeruginosa [12] = test: Compound was tested in vitro against Pseudomonas aeruginosa 28. by gradient-plate test.; type: functional; summary of the method: as §1
# Plasmodium berghei [13] = test: Antimalarial activity as change in MST for drug-sensitive Plasmodium berghei infected mice (Mus musculus) at 640 mg/kg subcutaneous dose over 72 hr; type: functional
# Escherichia coli [14] = test: Compound was tested in vitro against Escherichia coli Vogel. by gradient-plate test.; type: functional; summary of the method: as §1
# Pseudomonas aeruginosa [15] = test: In vitro against Pseudomonas aeruginosa 28. by gradient-plate test; type: functional; summary of the method: as §1
# Plasmodium berghei [16] = test: Antimalarial activity as change in MST against drug-sensitive Plasmodium berghei infected mice (Mus musculus) at 320 mg/kg subcutaneous dose after 72 hr; type: functional
# Plasmodium berghei [17] = test: Antimalarial activity as change in MST for drug-sensitive Plasmodium berghei infected mice (Mus musculus) at 80 mg/kg subcutaneous dose over 72 hr; type: functional
# Plasmodium berghei [18] = test: Antimalarial activity as change in MST for drug-sensitive Plasmodium berghei infected mice (Mus musculus) at 40 mg/kg subcutaneous dose over 72 hr; type: functional
# Plasmodium berghei [19] = test: Antimalarial activity as change in MST for drug-sensitive Plasmodium berghei infected mice (Mus musculus) after 72 hrs at 320 mg/kg subcutaneous dose; type: functional
# Plasmodium berghei [20] = test: Antimalarial activity as toxic deaths 2-5 days post infection for drug-sensitive Plasmodium berghei infected mice (Mus musculus) at 640 mg/kg subcutaneous dose over 72 hr; type: functional
# Summary of the method: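 P. berghei (drug-sensitive) infected mice dosed once subcutaneously 72 h postinfection, compound in sesame or peanut oil. Read-out is the count of deaths on days 2–5 after infection, attributed to drug toxicity. Five animals per dose level, or 10 where indicated.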
# Plasmodium berghei [21] = test: Antimalarial activity as change in MST against drug-sensitive Plasmodium berghei infected mice (Mus musculus) at 160 mg/kg subcutaneous dose after 72 hr; type: functional
# Staphylococcus aureus [22] = test: Compound was tested in vitro against […] U.C-76. by gradient-plate test.; type: functional; summary of the method: as §1
# Staphylococcus aureus [23] = test: Compound was tested in vitro against […] S 18713 by gradient-plate test.; type: functional; summary of the method: as §1
# Plasmodium berghei [24] = test: Antimalarial activity as survivor number at day 60 for drug-sensitive Plasmodium berghei infected mice (Mus musculus) at 640 mg/kg subcutaneous dose over 72 hr; type: functional; summary of the method: as §2
# Enterococcus faecalis [25] = test: Compound was tested in vitro against Streptococcus faecalis MGH-2. by gradient-plate test.; type: functional; summary of the method: as §1
SMILES,Delta MST (Plasmodium berghei [1]) [days],MIC [2] [µg/mL],MIC (Enterococcus faecalis [3]) [µg/mL],Delta MST (Plasmodium berghei [4]) [days],Delta MST (Plasmodium berghei [6]) [days],MIC (Staphylococcus aureus [7]) [µg/mL],MIC (Shigella sonnei) [µg/mL],MIC (Escherichia coli [8]) [µg/mL],MIC (Staphylococcus aureus [9]) [µg/mL],Delta MST (Plasmodium berghei [10]) [days],Delta MST (Plasmodium berghei [13]) [days],MIC (Pseudomonas aeruginosa [15]) [µg/mL],Delta MST (Plasmodium berghei [16]) [days],also measured
Nc1nc(N)c2cc(S(=O)(=O)N3CCCC3)ccc2n1,5,10,< 0.25,8.7,0.5,2,> 25,10,< 0.25,6.9,,,,survivors at day 60 (Plasmodium berghei [5]): 5; survivors at day 60 (Plasmodium berghei [11]): 10; MIC (Pseudomonas aeruginosa [12]): > 25 µg/mL
CCN(CC)CCN(C)S(=O)(=O)c1ccc2nc(N)nc(N)c2c1,0.1,> 25,20,0.3,,> 25,> 25,,> 25,,0.3,> 25,,MIC (Escherichia coli [14]): > 25 µg/mL
Nc1nc(N)c2cc(S(=O)(=O)Nc3ccc4ccccc4c3)ccc2n1,,,5,1.1,0.3,> 25,> 25,> 25,> 25,,5.3,> 25,1.5,Delta MST (Plasmodium berghei [17]): 0.5 days; Delta MST (Plasmodium berghei [18]): 0.3 days
CN(Cc1ccc(Cl)c(Cl)c1)S(=O)(=O)c1ccc2nc(N)nc(N)c2c1,,> 25,> 25,0.5,0.3,> 25,> 25,> 25,> 25,0.5,9.5,> 25,4.1,Delta MST (Plasmodium berghei [18]): 0.3 days
Nc1nc(N)c2cc(S(=O)(=O)N3CCSCC3)ccc2n1,2.5,> 25,< 0.25,8.3,1.7,< 0.25,2,2,< 0.25,3.5,12.6,> 25,,Delta MST (Plasmodium berghei [19]): 9.6 days
CCN(CC)S(=O)(=O)c1ccc2nc(N)nc(N)c2c1Cl,2.3,> 25,< 0.25,,,> 25,> 25,> 25,10,4.3,,> 25,18.9,toxic deaths (Plasmodium berghei [20]): 5; Delta MST (Plasmodium berghei [21]): 14.9 days
CN(c1ccccc1)S(=O)(=O)c1ccc2nc(N)nc(N)c2c1,,> 25,> 25,8.3,0.5,> 25,> 25,> 25,> 25,3.1,13.9,> 25,11.5,Delta MST (Plasmodium berghei [18]): 0.5 days
Nc1nc(N)c2cc(S(=O)(=O)N3CCC(N4CCCCC4)CC3)ccc2n1,0.3,> 25,> 25,0.7,,> 25,> 25,> 25,> 25,0.5,3.9,> 25,2.1,
Nc1nc(N)c2cc(S(=O)(=O)N(CCO)CCO)ccc2n1,,,,1.3,0.3,,,,,0.5,8.1,,4.1,Delta MST (Plasmodium berghei [18]): 0.3 days
CCCN(CCC)S(=O)(=O)c1ccc2nc(N)nc(N)c2c1,0.3,,,,,,,,,,1.3,,,Delta MST (Plasmodium berghei [21]): 0.4 days
CN1CCN(S(=O)(=O)c2ccc3nc(N)nc(N)c3c2)CC1,1,> 25,2,4.4,0.3,,> 25,> 25,,1.5,11.8,,,MIC (Staphylococcus aureus [22]): 2 µg/mL; MIC (Staphylococcus aureus [23]): > 25 µg/mL; MIC (Pseudomonas aeruginosa [12]): > 25 µg/mL; Delta MST (Plasmodium berghei [19]): 8.9 days
Nc1nc(N)c2cc(S(=O)(=O)N3CCCCC3)ccc2n1,,10,< 0.25,10.2,1.1,< 0.25,0.5,,< 0.25,4.7,,> 25,12.9,MIC (Escherichia coli [14]): < 0.25 µg/mL; Delta MST (Plasmodium berghei [18]): 4.4 days; survivors at day 60 (Plasmodium berghei [11]): 5
CN(C)S(=O)(=O)c1ccc2nc(N)nc(N)c2c1Cl,10.3,> 25,< 0.25,17,7.5,> 25,5,,15,12.2,,> 25,,survivors at day 60 (Plasmodium berghei [24]): 1; MIC (Escherichia coli [14]): 5 µg/mL; Delta MST (Plasmodium berghei [19]): 23.9 days
Cc1c(S(=O)(=O)N(C)C)ccc2nc(N)nc(N)c12,,> 25,< 0.25,,,2.5,1.5,< 0.25,2,,,> 25,,toxic deaths (Plasmodium berghei [20]): 5; Delta MST (Plasmodium berghei [18]): 1.1 days
Nc1nc(N)c2cc(S(=O)(=O)N3CCCCC3Cc3ccccc3)ccc2n1 (stereo not drawn),0.3,> 25,< 0.25,0.3,,> 25,> 25,> 25,2,,0.5,> 25,,
CCOC(=O)N1CCN(S(=O)(=O)c2ccc3nc(N)nc(N)c3c2)CC1,0.2,> 25,2,4.1,0.1,> 25,> 25,> 25,2,0.5,,> 25,4.7,survivors at day 60 (Plasmodium berghei [11]): 4
CC(C)N(C)S(=O)(=O)c1ccc2nc(N)nc(N)c2c1,0.7,,,7.3,0.5,,,,,,,,6.9,Delta MST (Plasmodium berghei [17]): 4 days
Nc1nc(N)c2cc(S(=O)(=O)Nc3cccc(Br)c3)ccc2n1,0.3,> 25,> 25,0.5,0.3,> 25,> 25,> 25,> 25,0.5,4.1,> 25,1.7,
Nc1nc(N)c2cc(S(=O)(=O)Nc3ccc(Cl)c(Cl)c3)ccc2n1,3.1,> 25,,10.1,0.3,> 25,> 25,> 25,2.5,8.1,,> 25,9.9,MIC (Enterococcus faecalis [25]): > 25 µg/mL; survivors at day 60 (Plasmodium berghei [11]): 5
Nc1nc(N)c2cc(S(=O)(=O)Nc3ccc(Cl)cc3)ccc2n1,0.7,,,9.3,0.5,,,,,4.9,13.9,,14.7,
CN(c1cccc(Cl)c1)S(=O)(=O)c1ccc2nc(N)nc(N)c2c1,0.3,> 25,> 25,4.5,0.3,> 25,> 25,> 25,> 25,0.5,11.9,,6.9,MIC (Pseudomonas aeruginosa [12]): > 25 µg/mL
